In ChEMBL document CHEMBL3393003, “1,2,3,9b-Tetrahydro-5H-imidazo[2,1-a]isoindol-5-ones as a new class of respiratory syncytial virus (RSV) fusion inhibitors. Part 2: identification of BTA9881 as a preclinical candidate” (Bioorg Med Chem Lett, 2015):
In brackets after ≈: the same amount, converted by molar mass. Values belong to the compound of their own block, whether it stands above or below them.

Tests used:
[1] = system: Respiratory syncytial virus; assay: Resistance index, ratio of EC50 for drug resistant respiratory syncytial virus B1 expressing F protein L141F mutant to EC50 for wild type Respiratory syncytial virus B1; format: functional
[2] = system: Respiratory syncytial virus; assay: Resistance index, ratio of EC50 for drug resistant respiratory syncytial virus Long expressing F protein Q494L mutant to EC50 for wild type Respiratory syncytial virus Long
[3] = system: Respiratory syncytial virus; assay: Resistance index, ratio of EC50 for VP-14637 resistant respiratory syncytial virus Long expressing F protein D489Y mutant to EC50 for wild type Respiratory syncytial virus Long
[4] = system: Respiratory syncytial virus; assay: Antiviral activity against respiratory syncytial virus A2 infected in human Hep2 cells assessed as reduction in virus-induced cytopathic effect after 5 days by MTT assay; format: functional, organism-based; settings: A2, HEp-2, 120 h
Summary of the method: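 HEp2 cells (1.0 × 10⁴/well) infected at low moi (RSV A2 at moi 0.01) and added to serial compound dilutions; incubated 5 days at 37 °C, 5% CO₂. CPE read by MTT (1 mg/ml) metabolism after 2 h incubation.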

[5] = Elimination half life in Sprague-Dawley rat at 19 mg/kg, po; format: ADME, organism-based; design: dose 19 mg/kg, route oral; settings: in vivo, read-out: beta t1/2 (converted)
Summary of the method: (§1)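 Male Sprague Dawley rats, n = 2, oral dose as suspension in hydroxypropylmethylcellulose, in carboxymethylcellulose, or in 0.5% HPMC/0.5% benzyl alcohol/0.4% Tween80. Cmax (µM), T1/2 and F (%) derived from plasma levels.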

[6] = Kinetic solubility in 0.01M HCl buffer at pH 2.0 by nephelometry; format: physicochemical; settings: read-out: Kinetic_solubility
Summary of the method: (§2)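 Compound dissolved in DMSO and added to 0.01 M HCl (pH 2) or pH 6.5 isotonic phosphate buffer, 1% final DMSO. Solubility range determined by nephelometry.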

[7] = Apparent volume of distribution in Sprague-Dawley rat at 2 mg/kg, iv; format: ADME, organism-based; design: dose 2 mg/kg, route intravenous; settings: in vivo, read-out: Vz
[8] = Lipophilicity, log D of the compound at pH 7.4 by chromatography; format: physicochemical; settings: buffer
Summary of the method: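 Effective logD measured chromatographically on an LC-ABZ column, octanol-saturated mobile phase at pH 7.4.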

[9] = Kinetic solubility in isotonic phosphate buffer at pH 6.5 by nephelometry; format: physicochemical; settings: read-out: Kinetic_solubility; summary of the method: as §2
[10] = Elimination half life in Sprague-Dawley rat at 2 mg/kg, iv; format: ADME, organism-based; design: dose 2 mg/kg, route intravenous; settings: in vivo, read-out: beta t1/2 (converted)
[11] = Plasma clearance in Sprague-Dawley rat at 2 mg/kg, iv; format: ADME, organism-based; design: dose 2 mg/kg, route intravenous
[12] = Oral bioavailability in Sprague-Dawley rat at 19 mg/kg; format: ADME, organism-based; settings: in vivo; summary of the method: as §1
[13] = Cmax in Sprague-Dawley rat at 19 mg/kg, po; format: ADME, organism-based; design: dose 19 mg/kg, route oral; settings: in vivo; summary of the method: as §1
[14] = system: Respiratory syncytial virus; assay: Antiviral activity against respiratory syncytial virus Long infected in human Hep2 cells assessed as reduction in virus-induced cytopathic effect after 5 days by MTT assay; format: functional, organism-based; settings: HEp-2, 120 h
[15] = system: Respiratory syncytial virus; assay: Antiviral activity against respiratory syncytial virus B1 infected in human Hep2 cells assessed as reduction in virus-induced cytopathic effect after 5 days by MTT assay; format: functional, organism-based; settings: B1, HEp-2, 120 h
[16] = Plasma clearance in Sprague-Dawley rat at 5.1 mg/kg, iv; format: ADME, organism-based; design: dose 5.1 mg/kg, route intravenous
[17] = Apparent volume of distribution in Sprague-Dawley rat at 5.1 mg/kg, iv; format: ADME, organism-based; design: dose 5.1 mg/kg, route intravenous; settings: in vivo, read-out: Vz
[18] = Elimination half life in Sprague-Dawley rat at 5.1 mg/kg, iv; format: ADME, organism-based; design: dose 5.1 mg/kg, route intravenous; settings: in vivo, read-out: beta t1/2 (converted)
[19] = system: Respiratory syncytial virus; assay: Potency shift index, ratio of EC50 for respiratory syncytial virus A2 infected in human Hep2 in presence of 1.5 mg/mL Alpha-1-acid glycoprotein to EC50 for respiratory syncytial virus A2 infected in human Hep2 in absence of Alpha-1-acid glycoprotein; format: functional
[20] = Cytotoxicity against human Hep2 cells assessed as reduction in cell viability after 5 days by MTT assay; format: cell-based, HEp-2
Summary of the method: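 Uninfected HEp2 cells (1.0 × 10⁴/well) exposed to serial compound dilutions for 5 days at 37 °C, 5% CO₂. Viability read by MTT (1 mg/ml) metabolism after 2 h incubation.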

Compound: O=c1n(Cc2nc3ccccc3n2CCCCO)c2cnccc2n1C1CC1
Ratio EC50 [1]: >345 | Ratio EC50 [2]: 10 | Ratio EC50 [3]: >20000

Compound: O=C(c1ccc(F)cc1)N1CCN2C(=O)c3ccncc3[C@]12c1ccc(Cl)cc1
EC50 [4]: 0.11 µM

Compound: O=C(c1ccc(F)cc1)N1CCN2C(=O)c3cc[n+]([O-])cc3[C@]12c1ccc(Cl)cc1
EC50 [4]: 0.17 µM

half-life [5]: 3.1 h | solubility kinetic [6]: 50 µg/mL (≈ 132 µM) | Vd [7]: 11 L/kg | chromatographic logD [8]: 2.5 | solubility kinetic [9]: > 100 µg/mL | half-life [10]: 2.4 h | clearance [11]: 55 mL/min/kg | bioavailability [12]: 35% | Cmax [13]: 0.77 µM
Compound: O=C(c1ccoc1)N1CCN2C(=O)c3ccncc3[C@]12c1ccc(Cl)cc1
EC50 [4]: 0.01 µM | EC50 [14]: 0.032 µM | EC50 [15]: 0.085 µM

Compound: O=C(c1csc(-c2cccnc2)n1)N1CCN2C(=O)c3ccncc3[C@]12c1ccc(Cl)cc1
EC50 [4]: 0.013 µM

half-life [5]: 9.3 h | solubility kinetic [6]: > 100 µg/mL | clearance [16]: 4.3 mL/min/kg | chromatographic logD [8]: 2.7 | solubility kinetic [9]: 25 µg/mL (≈ 61.2 µM) | Vd [17]: 3.8 L/kg | bioavailability [12]: 75% | Cmax [13]: 8.8 µM | half-life [18]: 11 h
Compound: O=C(c1ccc(F)nc1)N1CCN2C(=O)c3ccncc3[C@]12c1ccc(Cl)cc1
EC50 [4]: 0.075 µM | EC50 [14]: 0.13 µM | EC50 [15]: 0.29 µM

Compound: O=C(c1ccc(F)cc1)N1CCN2C(=O)c3ccncc3[C@@]12c1ccc(Cl)cc1
EC50 [4]: 14 µM

Compound: O=C(c1ccc(F)cc1)N1CCN2C(=O)c3cc[n+]([O-])cc3[C@@]12c1ccc(Cl)cc1
EC50 [4]: 8.6 µM

Compound: O=C(c1ccoc1)N1CCN2C(=O)c3ccncc3[C@@]12c1ccc(Cl)cc1
EC50 [4]: 0.67 µM

Compound: O=C(c1csc(-c2cccnc2)n1)N1CCN2C(=O)c3ccncc3[C@@]12c1ccc(Cl)cc1
EC50 [4]: 0.92 µM

Compound: O=C(c1cccnc1)N1CCN2C(=O)c3ccncc3[C@@]12c1ccc(Cl)cc1
EC50 [4]: > 1.2 µM

Compound: O=C(c1ccc(F)nc1)N1CCN2C(=O)c3ccncc3[C@@]12c1ccc(Cl)cc1
EC50 [4]: 7.8 µM

solubility kinetic [6]: > 100 µg/mL | chromatographic logD [8]: 3 | solubility kinetic [9]: 25 µg/mL (≈ 54.1 µM)
Compound: Cn1cc(C(=O)N2CCN3C(=O)c4ccncc4[C@@]32c2ccc(Cl)cc2)c(C(F)(F)F)n1
EC50 [4]: 0.0072 µM | EC50 [14]: 0.0064 µM | EC50 [15]: 0.1 µM

Compound: Cc1nnnn1N/C=C1\C=CC(=O)C(C(C2=C/C(=C/Nn3nnnc3C)C=CC2=O)c2ccc(O)cc2)=C1 (stereo unspecified)
Ratio EC50 [3]: >2174

Compound: Cc1ccc(CCCO)c(NCc2ccc3nc(NCCCN4CCOCC4)n(Cc4nc(C)ccc4O)c3c2)c1
Ratio EC50 [1]: >3333 | Ratio EC50 [2]: 11.5 | Ratio EC50 [3]: >10000

Vd [7]: 6 L/kg | half-life [10]: > 24 h | clearance [11]: 2.7 mL/min/kg
Compound: O=C(c1ccc(F)cc1)N1CCN2C(=O)c3ccncc3C12c1ccc(Cl)cc1 (racemic)
Ratio EC50 [19]: 7.2

Vd [7]: 1.3 L/kg | half-life [10]: 6.5 h | clearance [11]: 2.4 mL/min/kg
Compound: O=C(c1ccc(F)cc1)N1CCN2C(=O)c3cc[n+]([O-])cc3C12c1ccc(Cl)cc1 (racemic)

Compound: O=C(Nc1ccc(F)cc1)N1CCN2C(=O)c3ccncc3C12c1ccc(Cl)cc1 (racemic)
EC50 [4]: 1 µM | CC50 at 120 h [20]: > 20 µM

Compound: O=C(NCc1ccc(F)cc1)N1CCN2C(=O)c3ccncc3C12c1ccc(Cl)cc1 (racemic)
EC50 [4]: 0.93 µM | CC50 at 120 h [20]: > 20 µM

Compound: O=C(NCCc1ccc(F)cc1)N1CCN2C(=O)c3ccncc3C12c1ccc(Cl)cc1 (racemic)
EC50 [4]: 0.62 µM | CC50 at 120 h [20]: > 20 µM

Compound: O=C(c1ccno1)N1CCN2C(=O)c3ccncc3C12c1ccc(Cl)cc1 (racemic)
EC50 [4]: 0.37 µM | CC50 at 120 h [20]: > 19 µM
